What was measured:
[1] = folding enthalpy; higher = less favourable; fluorescence melt of hairpins on a sequencing array, two-state fit; conditions: sodium 0.088 M
Outline: (§1)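 Two-state fits, bootstrapped, provided melting temperature and folding enthalpy from Cy3 fluorescence normalised to pre-quench Cy3 and to control constructs. Library hairpins with annealed Cy3 and quencher oligos were imaged on a sequenced MiSeq flow cell in 50 mM Na-HEPES pH 8.0, 25 mM NaCl, at 2.5 °C intervals up to 60 °C. Four replicates were combined with inverse-variance weighting. A 9.35 °C upward shift was applied to fitted temperatures to match UV melts.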

[2] = melting temperature; fluorescence melt of hairpins on a sequencing array, two-state fit, raised by 9.35 °C to match UV melts; conditions: sodium 0.088 M
Outline: as §1

Sequence | folding enthalpy [1] [kcal/mol] | Tm [2] [°C]
GATGCAGGAAACTGTGTC ((..(((....)))..)) | -27.1 | 35.5
GATCCAAAGGTGGATC ((((((....)))))) | -26.1 | 47
GTACTAGAAATAGTAC ((((((....)))))) | -27.2 | 42.4
GTTGCTGGAAACAGTAAC (((.(((....))).))) | -29 | 47
GGGTGAGAAATCACCC ((((((....)))))) | -37.1 | 61.6
GGTTCAGCGAAAGCTACC (((..(((....)))))) | -16 | 32.7
GTCCATGGAAACATGAAC ((.((((....)))).)) | -18.5 | 36.4
GCGGTCGAAAGACTTCGC ((((((....)))..))) | -21.6 | 47.6
GATCTCACGCGAGATC ((((((....)))))) | -41.7 | 52.7
GATCCGGTCGCGGATC ((((((....)))))) | -36.7 | 60.2
GCTAGCGAAAGCTAAAGC ((((((....)))..))) | -19.1 | 46
GATAGAGGAAACCCTATC (((((.(....).))))) | -20.3 | 30.8
GGGACCGAAAGGTGCCC ((((((....))).))) | -17.7 | 61
GATCTAAAATAGATC ((((((...)))))) | -17.1 | 38.6
GTCGCAGGAAACCGCAAC ((.((.(....).)).)) | -12.8 | 25.8
GATGTGAAAACATC (((((....))))) | -28.4 | 49
GCTCTCCCGAAAGGGAGC (((..(((....)))))) | -7.28 | 33
GATTACGAAAGTATAATC ((((((....)))..))) | -7.84 | 27.1
GCTATCGGAAACGATAGC (((((((....))))))) | -52.4 | 64.3
GATCCTCATAAGGATC ((((((....)))))) | -34.4 | 52.6
GGACGCGGAAACGTGTCC ((((.((....)).)))) | -43.4 | 62.2
GCGTCGAAACGC ((((....)))) | -18.4 | 51.3
GTCCCTCGAAAGAGGAC (((.(((....)))))) | -14 | 51.3
GAAGGCGAAAGCCCGTTC ((((((....)))..))) | -12 | 27.2

Sequence | folding enthalpy [1] [kcal/mol] | Tm [2] [°C]
GGGATCGAAAGATCACCC ((((((....)))..))) | -13.4 | 51.1
GCTTGGAAACAAGC (((((....))))) | -31 | 53.7
GCGTGGTCGAAAGACCGC (((..(((....)))))) | -10.9 | 53.2
GATCACCACGTGATC ((((((...)))))) | -38.5 | 58.9
CGTATGCGGAAACGCACG (((..(((....)))))) | -9.53 | 40.7
GTTTCTGGAAACAGAAAC (((((((....))))))) | -43.3 | 55.1
GCCGTACCGAAAGGTGGC (((..(((....)))))) | -25.1 | 53.8
GTGAGTGGAAACATTCAC ((((.((....)).)))) | -33.9 | 43.9
GGACACGAAAGTGGATCC ((((((....)))..))) | -15.6 | 40.3
GGCACCGGAAACGGTGTC (.(((((....))))).) | -24.8 | 59.9
GCCAGGCGAAAGCCTCGC ((.((((....)))).)) | -17.4 | 54
GATCTTGCCAAGATC ((((((...)))))) | -26.1 | 47.5
GATCAACAAATTGATC ((((((....)))))) | -31.3 | 36.4
GATCTTATGAAAGATC ((((((....)))))) | -30.6 | 40.6
GCGTCTCACGC ((((...)))) | -23.4 | 56.4
GATCATTCTGATGATC ((((((....)))))) | -39.7 | 49.5
GGCCTCGGAAACGGGGCC ((((.((....)).)))) | -35.3 | 66.6
GTTGAGTCGAAAGACAAC (((..(((....)))))) | -14.6 | 31
GCCGTCGAAAGACATGGC ((((((....)))..))) | -23.9 | 52.1
GTCACAGGAAACTGTAAC ((.((((....)))).)) | -17.3 | 30.9
GCTAAACGAAAGTTAAGC (((.(((....))).))) | -29.1 | 44.3
GCATGCGAAAGCATTGC ((((((....))).))) | -21.3 | 57.9
GATCCAGTCTGGATC ((((((...)))))) | -38.1 | 55.1
GATCGCCGGCGCGATC ((((((....)))))) | -34.1 | 61.1

Sequence | folding enthalpy [1] [kcal/mol] | Tm [2] [°C]
GATCCGTCTTCGGATC ((((((....)))))) | -40 | 59.4
GCATTCGGAAACAAATGC (((((.(....).))))) | -28.9 | 38
GCGTTAGGAAACTAGTGC ((..(((....)))..)) | -11.4 | 25.7
GCTACCGAAAGGTTAGC ((((((....))).))) | -28 | 52.7
GCTCGCGGAAACGCAAGC (((.(((....))).))) | -28.7 | 49.8
GACTCCCGAAAGGGGGTC (((.(((....))).))) | -33.4 | 63.7
GTTGCTGGAAACGGCAAC (((((.(....).))))) | -43.6 | 55.2
GATCAAGGTTTTGATC ((((((....)))))) | -29.7 | 45.1
GCTTATGAAAATAAGC ((((((....)))))) | -31.8 | 51.6
GCCTTCGAAAGAAGGGC ((((((....))).))) | -15 | 63.1
GGGAAGCGAAAGCTACCC (((.(((....))).))) | -30.7 | 59.3
GCCTAGGGAAACTTGGGC (((.(.(....).).))) | -28.3 | 36.7
CGTCCGCGGAAACGCACG (((..(((....)))))) | -12 | 33.5
GAGCGTCCGAAAGGACTC (((..(((....)))))) | -7.91 | 30.7
GCGGACGAAAGTCCTCGC ((((((....)))..))) | -14.4 | 51.2
GCGGCCTCGAAAGAGCGC (((..(((....)))))) | -25.6 | 52.7
GCGGAAGGAAACTCCCGC ((((.((....)).)))) | -36.2 | 50
GACCACGCGAAAGCGGTC (((..(((....)))))) | -13.2 | 47.3
GCGCCGCGAAAGCATCGC (((..((....))..))) | -17 | 51.2
GTGTAGGGAAACCCACAC ((((.((....)).)))) | -24.5 | 45.8
GTCACCGAAAGGTGAGAC ((((((....)))..))) | -10.3 | 48
GACGACCGAAAGGTGTC (((.(((....)))))) | -26.5 | 52.2
GATGACGGAAACGTTATC (((.(((....))).))) | -29.6 | 46.2
CGGCCGGAAACGGCGCCG ((((((....)))..))) | -8.21 | 39.2

Sequence | folding enthalpy [1] [kcal/mol] | Tm [2] [°C]
GTCATCCGAAAGGAGGAC (((.(((....))).))) | -36.3 | 58.6
GGCTACGAAAGTATGGCC ((((((....)))..))) | -25.7 | 47.3
GCACGGCGAAAGCCAGGC ((..(((....)))..)) | -14.9 | 55
GCGGTCGGAAACGGCTGC ((.(.((....)).).)) | -36.8 | 53.4
GAATAAGAAATTATTC ((((((....)))))) | -10.4 | 31.9
GCTGCGGGAAACTGCGGC ((.((.(....).)).)) | -47.5 | 51.8
GACGCTGCGAAAGCAGTC (((..(((....)))))) | -8.26 | 37.2
GGTCGGCGAAAGCCAACC (((.(((....))).))) | -21 | 55.3
GTGACTGGAAACAGTCGC (.(((((....))))).) | -30.6 | 56.2
GCAACCCGAAAGGGATGC (((.(((....))).))) | -32.9 | 63.5
GATCTACGTTAGATC ((((((...)))))) | -24.8 | 38.3
GATCCGGCACCGGATC ((((((....)))))) | -44 | 63.8
GATCGCTTCTGCGATC ((((((....)))))) | -42.3 | 68.3
GATCAAACTATTGATC ((((((....)))))) | -30.1 | 40.3
AAGCAGAAATGCTT (((((....))))) | -16.8 | 42.1
GCACTTCGAAAGAATGC (((.(((....)))))) | -31.2 | 41.5
GATCGACCGTTCGATC ((((((....)))))) | -46 | 50.7
GGCTACGAAAGTAACGCC ((((((....)))..))) | -22.8 | 46.1
GTTCGACGAAAGTCAAAC (((.(((....))).))) | -21.3 | 41.7
GGCAGTCGAAAGACGGCC (((.(((....))).))) | -36.4 | 67.8
GGTTGCGAAAGCACCACC ((((((....)))..))) | -11.6 | 45.1
